KCNK9 block – blocks the human KCNK9 two-pore domain potassium channel; actives 1.2% (n = 310,000); HEK293 KCNK9, FluxOR thallium flux fluorescence; hits give low values; AID 488922; Q9NPC2; B-score at 10 µM;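 active = ratio B-score over 3 SD below the library mean, with starting fluorescence within 5 SD of its mean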;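 also: negative B-score means less thallium flux so channel inhibition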
Target sequence (Q9NPC2 whole entry, looked up, the tested form may be a part): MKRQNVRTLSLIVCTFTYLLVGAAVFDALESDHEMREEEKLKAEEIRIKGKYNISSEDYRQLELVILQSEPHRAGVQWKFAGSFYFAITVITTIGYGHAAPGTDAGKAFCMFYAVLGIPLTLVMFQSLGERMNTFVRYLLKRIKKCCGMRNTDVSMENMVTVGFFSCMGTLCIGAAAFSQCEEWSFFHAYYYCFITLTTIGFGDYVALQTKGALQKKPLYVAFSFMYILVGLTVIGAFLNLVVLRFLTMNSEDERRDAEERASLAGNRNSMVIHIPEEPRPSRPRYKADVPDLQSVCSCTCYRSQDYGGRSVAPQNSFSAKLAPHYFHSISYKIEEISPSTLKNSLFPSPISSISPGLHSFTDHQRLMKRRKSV
KCNQ1 inh – blocks the human KCNQ1 potassium channel. actives 1.3% (n = 310,000). CHO-K1 KCNQ1, FluxOR thallium flux fluorescence; hits give high values. AID 2642. B-score at 10 µM;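 active = compounds whose thallium flux B-score, printed positive for inhibition, exceeds three library SD while starting fluorescence stays within three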;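 also: channel opened by potassium depolarization with thallium stimulus after 20 min compound exposure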
KCNK3 inh – human KCNK3 channel inhibition, primary screen; actives 0.84% (n = 340,000); B-score at 10 µM; CHO-KCNK3 thallium flux, FluxOR fluorescence; hits give low values;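 active = B-score under library mean minus 4 SD, starting fluorescence ratio at most library mean plus 5 SD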;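 also: more negative B-score means stronger inhibition of thallium flux through KCNK3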
Kir21 block – inhibitors of mouse Kir2.1 inward-rectifier potassium channel. B-score at 10 µM. P35561. AID 1672. actives 0.85% (n = 310,000). HEK293-Kir2.1, FluxOR thallium flux fluorescence; hits give low values;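 active = fluorescence ratio B-score at or below minus 3 SD of library scores, with starting-brightness B-score within 2 SD, cut at about -4.2 in these data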;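 also: channel flux triggered by added potassium and thallium sulfate stimulus; B-score of peak minus minimum fluorescence over baseline after thallium stimulus; more negative B-score means stronger Kir2.1 block with less thallium influx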
KCNQ1 act – potentiates or activates the human KCNQ1 potassium channel; CHO-K1 KCNQ1, thallium flux FluxOR fluorescence; hits give high values; B-score at 10 µM; actives 0.35% (n = 310,000);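 active = fluorescence ratio B-score, a plate-corrected score, at least three library SD, with initial intensity B-score within 5 SD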
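Assay system: CHO-K1 cells stably expressing KCNQ1; Medium: assay buffer with matched DMSO; Also added: K+/Tl+ depolarizing stimulus; Dosing: single dose; Timing: dye 90 min, compound 20 min, room temperature; Measured by: kinetic FluxOR thallium fluorescence, 10-s 1-Hz baseline, 110-s post-stimulus read; Read-out: peak-minus-minimum fluorescence over initial fluorescence, negative-control normalized, B-scored.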
hERG protect – shields human hERG channel from block by proarrhythmic agents; Q12809; CHO-hERG, FluxOR thallium flux, dofetilide IC70 present; activation (rescue from dofetilide block), less the hit threshold, % at 10 µM; actives 0.51% (n = 310,000);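 active = activation above the mean of controls blocked by dofetilide plus 5 SD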;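 also: thallium influx through hERG after potassium depolarization seen as dye fluorescence rise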
* hit, by the source's call; i = inactive; · = no result shown. An excerpt weighted towards active compounds, which were near 3.7% of everything screened.

SMILES	KCNK9 block	KCNQ1 inh	KCNK3 inh	Kir21 block	KCNQ1 act	hERG protect
Cc1cc(-c2nnc(SCC(=O)Nc3ccccc3)n2C)no1	i	i	i	0.52	i	-3.2
Cc1ccc(S(=O)(=O)/N=C2/NC(=O)/C(=C\c3cc(Br)cc(Br)c3O)S2)cc1	i	7*	i	-11.4	i	-16.0
O=c1c2ccccc2c(C=NCCCN2CCOCC2)c(O)n1Cc1ccccc1	i	i	i	-5.82*	i	-10.9
CC(C)CCNC(=O)C1CCCCN1S(=O)(=O)c1ccc(F)cc1 (stereo unspecified)	i	i	i	-0.06	i	5.0*
CN1C(=O)/C(=C\c2ccc(N(C)C)cc2)OC1=S	i	11*	i	-0.96	i	-17.0
Nc1ccn(Cc2ccccc2)n1	i	i	i	-1.46	i	41.0*
CC(C)[C@H](NC(=O)N1c2ccccc2NC(=O)[C@@H]1C(C)C)C(=O)N1CCC(C(=O)O)CC1	i	i	i	0.61	i	-5.3
CC(C)CCn1c(SCC(=O)NC2CC2)nc2cc(Cl)ccc2c1=O	i	i	i	-0.07	i	-6.5
CCCn1c(=O)c(C(=O)NCCc2ccc(Cl)cc2)c(O)c2ccccc21	i	7*	i	-0.39	i	-7.2
CCOc1ccc(OCC)c(NC(=O)CN2CCN(c3cc(C)ccc3C)CC2)c1	i	6*	i	-0.06	i	-11.0
CCn1c(=O)c(C(=O)NCCCc2ccccc2)c(O)c2ccccc21	i	6*	i	0.05	i	-6.7
CCC(C(=O)OCC(=O)Nc1ccc(F)cc1)c1ccccc1 (stereo unspecified)	·	·	i	·	·	·
CCC1=C/C(=C/c2sc3ccccc3[n+]2CC)CC(C)(C)C1	i	i	i	1.1	i	-20.4
Cc1ccc(C)c(CSCc2nc3ccccc3[nH]2)c1	i	i	i	-8.43*	i	-8.2
Cc1nc(SCC(=O)c2cccs2)c2oc3ccccc3c2n1	i	10*	i	-0.45	i	-15.9
COC(=O)c1cc(NC(=O)c2cccc(C(F)(F)F)c2)c(=O)oc1C/C=N/OCc1cccc(Cl)c1Cl	i	i	-11.1*	1.07	i	-12.4
O=[N+]([O-])c1cccc(/C=C/c2nc3ccc([N+](=O)[O-])cc3[nH]2)c1	i	9*	i	0.06	i	-35.1
CCN(CC)S(=O)(=O)c1ccc(OC)c(NC(=S)Nc2cccc(C)c2C)c1	i	i	i	-1.03	i	-4.5
CCCCCCCCNc1nc(Cl)nc(NCc2ccco2)n1	i	i	i	-0.2	i	-7.1
Cc1oc(-c2ccccc2Cl)nc1CSCC(=O)NC1CCCC1	i	i	i	-4.74*	i	-8.2
CC1CCCN(C(=O)COC(=O)CNC(=O)c2ccc(Br)cc2)C1 (stereo unspecified)	i	i	i	-0.32	i	-8.5
COc1ccc(F)c(CN(C)CC2CCCN(CCc3ccc(F)cc3)C2)c1 (stereo unspecified)	i	i	i	-9.75*	i	-6.1
O=S(=O)(NCCSc1ccc(Cl)cc1)c1ccc(F)cc1	i	i	i	-2.13	i	-16.5
CCN(CC)C(=O)Oc1ccc2c(c1)O/C(=C\c1ccco1)C2=O	i	i	i	0.08	i	-11.8
CCCOc1ccc(C(=O)NNC(=S)NC(=O)c2ccco2)cc1	i	i	i	-0.62	12*	18.0*
SMILES	KCNK9 block	KCNQ1 inh	KCNK3 inh	Kir21 block	KCNQ1 act	hERG protect
O=C(COC(=O)CCCc1nc2ccccc2s1)NC(=O)NCc1ccco1	i	i	i	-0.06	i	6.4*
CCn1c2c(c(=N)c3c1CCC3)CCCC2	i	i	i	-1.04	i	-3.5
Cc1ccc(C(=O)COC(=O)CCNS(=O)(=O)c2ccccc2F)cc1	·	·	i	·	·	·
CN(C)c1ccc2c(c1)OC(N)=C(C#N)C2c1cccc(F)c1 (stereo unspecified)	-6.75*	i	-10.8*	-0.41	i	-20.8
CC1Nc2ncnc(N3CCN(c4ccccc4)CC3)c2N(Cc2ccc(Br)cc2)C1=O (stereo unspecified)	-6.75*	i	i	-0.07	i	-16.2
N#C/C(=C/c1ccc(N2CCOCC2)o1)C(=O)NC1CCCCC1	i	7*	i	-5.76	i	-23.7
Cc1noc(C)c1C(=O)OCC(=O)NC1CCCCC1C (stereo unspecified)	·	·	i	·	·	·
CC(NCc1cccc(OCc2ccccc2)c1)C(O)c1ccccc1 (stereo unspecified)	i	i	i	-10.5*	i	-20.3
Cc1ccc(C)c(OCCCCn2cnc3ccccc3c2=O)c1	i	i	i	-1.72	i	-9.0
Cc1ccc(S(=O)(=O)NCCSCc2ccccc2)cc1	i	i	i	-5.7*	i	-9.8
COc1ccc(OC)c(S(=O)(=O)Nc2ccc(O)c3ccccc23)c1	i	i	i	1.16	i	11.3*
CC(CCc1ccccc1)NS(=O)(=O)c1ccc(Cl)c(C(=O)O)c1 (stereo unspecified)	i	i	i	-0.05	i	-8.8
COc1ccc(CN2CCN(Cc3cccc4nonc34)CC2CCO)c(C)c1C (stereo unspecified)	i	i	i	-1.52	i	5.3*
CCO[C@H]1OC(C(=O)N2CCN(Cc3ccc4c(c3)OCO4)CC2)=C[C@@H](c2ccc(C(F)(F)F)cc2)[C@@H]1CCCO	i	i	i	-0.88	i	-15.0
COc1cc2c(-c3ccccc3)c(C)oc2cc1/C=N/NC(N)=S	i	i	i	0.16	i	-0.7
O=C(CCC1CCCC1)NNC(=O)c1cccc(Cl)c1	i	i	i	0.01	i	4.5
COc1ccccc1NC(=O)CN1CCC(C(=O)c2ccc(F)cc2)CC1	i	i	i	-0.43	i	-16.0
Cc1ccsc1/C=N/N1CCN(Cc2ccccc2)CC1	i	i	i	0.04	i	-8.1
CC1CN(C(=O)C(C)Sc2nc3ccccc3s2)CC(C)O1 (stereo unspecified)	i	i	i	0.07	i	-6.1
Cc1onc(-c2ccc(Cl)cc2Cl)c1-c1csc(N/N=C/c2ccccc2Cl)n1	i	i	i	-0.48	i	-4.2
COC(=O)Cc1ccc(NC(=S)NCc2ccccc2OC)cc1	i	i	i	-0.02	i	-7.2
